# From ChEMBL document CHEMBL1148937, “Anti-inflammatory phloroglucinols and terpenoids from Garcinia subelliptica” (J Nat Prod, 2004)
# Legend:
# Mast cell [1] = test: Inhibition of compound 48/80-stimulated beta-glucuronidase release in rat peritoneal mast cell; assay type: functional, cell-based
# N9 [2] = test: Antiinflammatory activity against mouse N9 cells assessed as inhibition of LPS/IFN-gamma-induced nitrite accumulation at >30 uM after 24 hrs; assay type: functional
# How it was run: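 N9 microglial cells stimulated with LPS (10 ng/mL) plus IFN-γ (10 U/mL) for 24 h. NO production measured as nitrite accumulation in the medium by Griess reaction. IC50 in µM; where 50% inhibition was not reached at the highest concentration, % inhibition is given. Means ± SEM, n = 3-5.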
# Mast cell [3] = test: Inhibition of compound 48/80-stimulated histamine release in rat mast cell; assay type: functional, cell-based
# Mast cell [4] = test: Inhibition of compound 48/80-stimulated beta-glucuronidase release in rat mast cell at >30 uM; assay type: functional
# RAW264.7 [5] = test: Antiinflammatory activity against mouse RAW264.7 cells assessed as inhibition of LPS-induced nitrite accumulation after 24 hrs; assay type: functional, cell-based; details: RAW264.7, 24 h
# How it was run: (§1)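 RAW 264.7 macrophage-like cells stimulated with LPS (1 µg/mL) for 24 h. Nitrite accumulated in the medium was measured by Griess reaction as an index of NO production. IC50 in µM; % inhibition is reported when 50% inhibition was not reached at the top concentration. Means ± SEM, n = 3-5.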
# N9 [6] = test: Antiinflammatory activity against mouse N9 cells assessed as inhibition of LPS/IFN-gamma-induced nitrite accumulation after 24 hrs; details: N9, 24 h
# Mast cell [7] = test: Inhibition of compound 48/80-stimulated histamine release in rat mast cell at >30 uM; assay type: functional
# RAW264.7 [8] = test: Antiinflammatory activity against mouse RAW264.7 cells assessed as inhibition of LPS-induced nitrite accumulation at >30 uM after 24 hrs; assay type: functional; how it was run: as §1
# RAW264.7 [9] = test: Antiinflammatory activity against mouse RAW264.7 cells assessed as inhibition of LPS-induced TNFalpha production at 30 uM; assay type: functional
# How it was run: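 TNF-α production in the culture medium of LPS-stimulated RAW 264.7 cells, with test agent at 30 µM. Expressed as % inhibition.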
# Neutrophil = test: Induction of fMLP/CB-stimulated superoxide anion generation in rat neutrophil; assay type: functional, cell-based
# How it was run: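 Rat neutrophils stimulated with fMLP (0.3 µM) plus cytochalasin B (5 µg/mL). Superoxide anion generation measured across a concentration range of test agent.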
IC50 (Mast cell [1]),IC50 (Mast cell [3]),IC50 (RAW264.7 [5]),IC50 (N9 [6]),Compound,inhibition (INH) (N9 [2]),inhibition (INH) (Mast cell [4]),inhibition (INH) (Mast cell [7]),inhibition (INH) (RAW264.7 [8]),inhibition at 30 µM (RAW264.7 [9]),Activity (Neutrophil)
> 30 µM,> 30 µM,> 30 µM,> 30 µM,COC(=O)[C@]1(CC=C(C)C)C[C@@H](CC=C(C)C)C(C)(C)[C@@H](C(=O)C(C)C)C1=O [GARCINIELLIPTONE O],34.6%,43.9%,32.8%,22.1%,–,–
13.7 µM,23.3 µM,–,–,CCN(CC)CCCC(C)Nc1c2ccc(Cl)cc2nc2ccc(OC)cc12 (configuration not stated) [QUINACRINE],–,–,–,–,–,–

# The next lines start with the compound.
Compound,IC50 (Mast cell [1]),IC50 (Mast cell [3]),IC50 (RAW264.7 [5]),IC50 (N9 [6]),inhibition (INH) (N9 [2]),inhibition (INH) (Mast cell [4]),inhibition (INH) (Mast cell [7]),inhibition (INH) (RAW264.7 [8]),inhibition at 30 µM (RAW264.7 [9]),Activity (Neutrophil)
CC(C)=CC[C@H]1C[C@@H](CC=C(C)C)C(C)(C)[C@@H](C(=O)C(C)C)C1=O [GARCINIELLIPTONE N],> 30 µM,> 30 µM,> 30 µM,> 30 µM,34.5%,30.2%,13.7%,5.7%,–,–
CC(C)=CC[C@H]1C[C@]2(C(=O)C(C)C)C(=O)[C@@](CC=C(C)C)(C(=O)C3=C2O[C@@H](C(C)(C)O)C3)C1(C)C [GARCINIELLIPTONE L],22.9 µM,> 30 µM,22.7 µM,12.8 µM,–,–,–,–,32.1%,Dose-dependent effect
CC(C)=CC[C@H]1C[C@]2(C(=O)C(C)C)C(=O)[C@@](CC=C(C)C)(C(=O)C3=C2O[C@H](C(C)(C)O)C3)C1(C)C [GARCINIELLIPTONE M],13.6 µM,19 µM,15.3 µM,> 30 µM,–,–,–,–,36.9%,Dose-dependent effect
CC(=N)NCc1cccc(CN)c1 [1400W],–,–,2.9 µM,6.3 µM,–,–,–,–,–,–
